Measured values published in ChEMBL document CHEMBL2021841, “The design and synthesis of potent, selective benzodiazepine sulfonamide bombesin receptor subtype 3 (BRS-3) agonists with an increased barrier of atropisomerization” (Bioorg Med Chem, 2012).

Columns and labels:
[1] = Half life in Sprague-Dawley rat at 0.5 mg/kg, iv; format: ADME, organism-based; design: dose 0.5 mg/kg, route intravenous; details: in vivo
Outline: (§1)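 Sprague Dawley rats received 0.5 mg/kg iv. Plasma clearance and half-life were calculated from the plasma profile.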

[2] = molecular target: T1, Bombesin receptor subtype-3 (Homo sapiens) (UniProt P32247); test: Agonist activity at human BRS3 expressed in human HEK293AEQ cells measured for 10 mins by aequorin bioluminescence assay relative to dY-peptide; format: functional, cell-based
T1 sequence (whole entry): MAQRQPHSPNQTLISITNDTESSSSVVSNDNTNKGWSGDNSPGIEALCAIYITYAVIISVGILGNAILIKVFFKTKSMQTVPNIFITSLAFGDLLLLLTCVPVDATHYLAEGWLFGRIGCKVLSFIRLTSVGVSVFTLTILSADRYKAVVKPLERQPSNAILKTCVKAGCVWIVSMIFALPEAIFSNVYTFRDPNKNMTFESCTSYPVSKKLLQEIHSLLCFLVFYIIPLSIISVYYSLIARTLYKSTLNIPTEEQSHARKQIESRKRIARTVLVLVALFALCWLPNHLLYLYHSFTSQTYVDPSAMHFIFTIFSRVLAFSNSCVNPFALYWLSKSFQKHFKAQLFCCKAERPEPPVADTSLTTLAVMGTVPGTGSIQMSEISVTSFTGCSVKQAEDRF
Outline: (§2)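 Same aequorin read-out in HEK293AEQ cells expressing human or mouse BRS3. Compounds were titrated in ECB buffer with 0.5% DMSO final, and coelenterazine-loaded cells were injected. Luminescence was integrated over 10 min. The value is maximal activation expressed as a percentage of the maximal response to dY-peptide.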

[3] = Plasma clearance in Sprague-Dawley rat at 0.5 mg/kg, iv; format: ADME, organism-based; design: dose 0.5 mg/kg, route intravenous; outline: as §1
[4] = Half life of the compound in ethanol at 60 degC by CD spectroscopy; format: physicochemical
[5] = Oral bioavailability in Sprague-Dawley rat at 1 mg/kg; format: ADME, organism-based; details: in vivo
Outline: (§3)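 Sprague Dawley rats were dosed 1 mg/kg po. Dose-normalized oral AUC and oral bioavailability were calculated.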

[6] = molecular target: T2, Bombesin receptor subtype-3 (Mus musculus) (UniProt O54798); test: Agonist activity at mouse BRS3 expressed in human HEK293AEQ cells measured for 10 mins by aequorin bioluminescence assay relative to dY-peptide; format: functional, cell-based; outline: as §2
T2 sequence (whole entry): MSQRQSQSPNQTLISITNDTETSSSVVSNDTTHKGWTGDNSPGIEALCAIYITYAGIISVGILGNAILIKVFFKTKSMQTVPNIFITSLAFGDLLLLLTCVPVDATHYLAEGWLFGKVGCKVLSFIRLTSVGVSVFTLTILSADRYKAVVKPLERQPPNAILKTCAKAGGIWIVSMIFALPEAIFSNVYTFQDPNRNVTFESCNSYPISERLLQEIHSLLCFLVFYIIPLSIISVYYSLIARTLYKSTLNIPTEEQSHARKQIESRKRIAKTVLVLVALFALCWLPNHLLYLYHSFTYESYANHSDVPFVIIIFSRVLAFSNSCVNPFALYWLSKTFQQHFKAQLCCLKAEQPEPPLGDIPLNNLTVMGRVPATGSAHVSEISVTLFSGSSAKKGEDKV

Rattus norvegicus = test: Dose normalized AUC in Sprague-Dawley rat at 1 mg/kg, po; format: ADME, organism-based; design: dose 1 mg/kg, route oral; details: in vivo; outline: as §3
[7] = molecular target: T3, Bombesin receptor subtype-3 (Homo sapiens, UniProt P32247); test: Displacement of 125I-dY-peptide from human BRS3 expressed in NFAT-CHO cells after 2 hrs by liquid scintillation counting; format: cell-based
T3 sequence (P32247 whole entry): T1 sequence (whole entry)

[8] = molecular target: T4, Bombesin receptor subtype-3 (Mus musculus, UniProt O54798); test: Agonist activity at mouse BRS3 expressed in human HEK293AEQ cells measured for 10 mins by aequorin bioluminescence assay; format: functional, cell-based
T4 sequence (O54798 whole entry): T2 sequence (whole entry)

[9] = molecular target: T3, Bombesin receptor subtype-3; test: Agonist activity at human BRS3 expressed in human HEK293AEQ cells measured for 10 mins by aequorin bioluminescence assay; format: functional, cell-based

Row | half-life [1] | Activity [2] | clearance [3] | half-life [4] | bioavailability [5] | Activity [6] | AUC/dose (Rattus norvegicus) | IC50 [7] | EC50 [8] | EC50 [9] | Structure (SMILES)
1 | 174 min | 97% | 21 mL/min/kg | > 10.4 days | 49% | 99% | 0.6 µM·kg·h/mg | 0.6 nM | 76 nM | 82 nM | CC(C)(O)c1nc(C2(c3cccc4c3N(S(=O)(=O)c3ccc(OC(F)(F)F)cc3)Cc3ccc(C(F)(F)F)nc3N4)CCC2)no1
2 | 102 min | 106% | 25 mL/min/kg | – | 60% | 112% | 0.69 µM·kg·h/mg | 2.1 nM | 22 nM | 15 nM | CNC(=O)C1(c2cccc3c2N(S(=O)(=O)c2ccc(OC(F)(F)F)cc2)Cc2ccc(C(F)(F)F)nc2N3)CCC1
3 | 96 min | 90% | 33 mL/min/kg | – | 31% | 98% | 0.3 µM·kg·h/mg | 0.5 nM | 27 nM | 26 nM | CC(C)(C(N)=O)c1cccc2c1N(S(=O)(=O)c1ccc(OC(F)(F)F)cc1)Cc1ccc(C(F)(F)F)nc1N2
4 | 186 min | 97% | 12 mL/min/kg | > 10.4 days | 100% | 105% | 2.6 µM·kg·h/mg | 1.4 nM | 67 nM | 64 nM | CC(C)(O)c1nc(C(C)(C)c2cccc3c2N(S(=O)(=O)c2ccc(OC(F)(F)F)cc2)Cc2ccc(C(F)(F)F)nc2N3)no1

Continued, compound first:

Row | Structure (SMILES) | half-life [1] | Activity [2] | clearance [3] | half-life [4] | bioavailability [5] | Activity [6] | AUC/dose (Rattus norvegicus) | IC50 [7] | EC50 [8] | EC50 [9]
5 | CC(C)(O)c1nc(-c2cccc3c2N(S(=O)(=O)c2ccc(OC(F)(F)F)cc2)Cc2ccc(C(F)(F)F)nc2N3)no1 | 660 min | 106% | 16 mL/min/kg | 0.0917 days | 93% | – | 1.6 µM·kg·h/mg | 3.6 nM | 130 nM | 73 nM
6 | NC(=O)C1(c2cccc3c2N(S(=O)(=O)c2ccc(OC(F)(F)F)cc2)Cc2ccc(C(F)(F)F)nc2N3)CCC1 | 48 min | 95% | 31 mL/min/kg | > 10.4 days | 32% | 100% | 0.3 µM·kg·h/mg | 0.5 nM | 22 nM | 21 nM
